From ChEMBL document CHEMBL1140930 (J Med Chem, 2009)

How the values were obtained:
K562 = assay: Antiproliferative activity against human K562 cells after 48 hrs; format: functional, cell-based; conditions: K562, 48 h
Method in brief: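 K562 cells (RPMI 1640, 10% FBS, 37 °C, 5% CO2) plated at 2 × 10⁵ cells/mL. Compounds dissolved in DMSO/methanol 1:1, vehicle 0.5%. Cells counted in a Neubauer chamber after 48 h and expressed as % of untreated control. Triplicate wells, three experiments. IC50 from nonlinear regression.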

Tubulin = Tubulin (Sus scrofa, UniProt P02554+P02550); assay: Inhibition of pig brain tubulin polymerization after 30 mins by turbidimetric assay
Method in brief: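 Microtubule protein from porcine brain (80–90% tubulin, 10–20% MAPs), purified by two disassembly/reassembly cycles. Assay buffer: 20 mM PIPES pH 6.8, 80 mM NaCl, 0.5 mM MgCl2, 1 mM EGTA, 1 mM DTT. Protein at 1.2 mg/mL with 0.6 mM GTP final, 1% DMSO final, 37 °C.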

[1] = Antiproliferative activity against human KB/HeLa cells by XTT assay; format: functional, cell-based
Method in brief: (§1)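 XTT metabolic read-out. Cells seeded at 1 × 10³–8 × 10⁴ cells/well for logarithmic growth and exposed to graded concentrations for 48 h. At least two replicates. IC50 from nonlinear regression of dose-response curves. LT12/MDR: rat LT12 with ectopic human MDR-1. L1210/VCR: MDR-1 expressing, MRP-1 negative.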

SK-OV-3 = assay: Antiproliferative activity against human SKOV3 cells by XTT assay; format: functional, cell-based
Method in brief: (§2)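 XTT metabolic-activity read-out of proliferation. Cells were seeded at 1 × 10³-8 × 10⁴ cells/well for logarithmic growth and exposed to a range of compound concentrations for 48 h. IC50 came from nonlinear regression of dose-response curves, with at least two replicates. The P388/Adr subline was doxorubicin-selected with elevated MDR-1.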

SF-268 = assay: Antiproliferative activity against human SF268 cells by XTT assay; format: functional, cell-based; method in brief: as §1
NCI-H460 = assay: Antiproliferative activity against human NCI-H460 cells by XTT assay; format: functional, cell-based; method in brief: as §1
RKO [2] = assay: Antiproliferative activity against human RKO cells by XTT assay; format: functional, cell-based
Method in brief: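 RKO colon cells with ecdysone-inducible p27Kip1. Day 1: plated with or without 3 µM ponasterone A for 24 h, giving G1 arrest when induced (2 × 10⁴ cells/well induced; 6 × 10³ not induced). Day 2: compound added (DMSO control) for 48 h at 37 °C, then standard XTT. At least duplicate. IC50 by nonlinear regression.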

RKO [3] = assay: Antiproliferative activity against human RKO cells containing ecdysone-inducible expression vector of p27kipl by XTT assay; format: functional, cell-based
Method in brief: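 RKO cells carried an ecdysone-inducible p27Kip1 vector and were tested with and without induction. On day 1 they were plated with or without 3 µM ponasterone A, which gives G1 arrest, at 2 × 10⁴ cells/well induced or 6 × 10³ not induced, then held 24 h at 37 °C. Compound was then added for 48 h at 37 °C, followed by a standard XTT assay. IC50 came from nonlinear regression, n ≥ 2.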

[4] = Antiproliferative activity against rat LT12 cells after 48 hrs by XTT assay; format: functional, cell-based; conditions: LT12, 48 h; method in brief: as §2
[5] = Antiproliferative activity against rat LT12 cells ectopic expression of human MDR1 after 48 hrs by XTT assay; format: functional, cell-based; conditions: LT12, 48 h; method in brief: as §1
L1210 = assay: Antiproliferative activity against vincristine-resistance MRP1 negative mouse L1210 cells expressing human MDR1 after 48 hrs by XTT assay; format: functional, cell-based; conditions: L1210, 48 h; method in brief: as §1
P388 [6] = assay: Antiproliferative activity against mouse P388 cells after 48 hrs by XTT assay; format: functional, cell-based; conditions: P388, 48 h; method in brief: as §2
P388 [7] = assay: Antiproliferative activity against doxorubicin-resistant mouse P388 cells expressing MDR1 protein after 48 hrs by XTT assay; format: functional, cell-based; conditions: P388, 48 h; method in brief: as §2
[8] = Cell cycle arrest in human KB/HeLa cells assessed as G2/M phase accumulation after 24 hrs by FACS analysis; format: functional, cell-based
Method in brief: (§3)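 Subconfluent KB/HeLa cells exposed to a range of compound concentrations for 24 h at 37 °C, then detached and fixed in 70% ethanol. DNA stained with propidium iodide after RNase digestion and measured by flow cytometry. Cell-cycle phase fractions taken from cell cycle analysis software. At least two replicates.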

[9] = Cell cycle arrest in human KB/HeLa cells assessed as S phase accumulation at 1 nM after 24 hrs by FACS analysis; format: functional, cell-based; method in brief: as §3
[10] = Cell cycle arrest in human KB/HeLa cells assessed as G2/M phase accumulation at 1 nM after 24 hrs by FACS analysis; format: functional, cell-based; method in brief: as §3
[11] = Cell cycle arrest in human KB/HeLa cells assessed as G1 phase accumulation at 1 nM after 24 hrs by FACS analysis; format: functional, cell-based; method in brief: as §3
[12] = Cell cycle arrest in human KB/HeLa cells assessed as S phase accumulation at 3.16 nM after 24 hrs by FACS analysis; format: functional, cell-based; method in brief: as §3
[13] = Cell cycle arrest in human KB/HeLa cells assessed as G2/M phase accumulation at 3.16 nM after 24 hrs by FACS analysis; format: functional, cell-based; method in brief: as §3
[14] = Cell cycle arrest in human KB/HeLa cells assessed as G1 phase accumulation at 3.16 nM after 24 hrs by FACS analysis; format: functional, cell-based; method in brief: as §3
[15] = Cell cycle arrest in human KB/HeLa cells assessed as S phase accumulation at 10 nM after 24 hrs by FACS analysis; format: functional, cell-based; method in brief: as §3
[16] = Cell cycle arrest in human KB/HeLa cells assessed as G2/M phase accumulation at 10 nM after 24 hrs by FACS analysis; format: functional, cell-based; method in brief: as §3
[17] = Cell cycle arrest in human KB/HeLa cells assessed as G1 phase accumulation at 10 nM after 24 hrs by FACS analysis; format: functional, cell-based; method in brief: as §3
[18] = Cell cycle arrest in human KB/HeLa cells assessed as S phase accumulation at 31.6 nM after 24 hrs by FACS analysis; format: functional, cell-based; method in brief: as §3
[19] = Cell cycle arrest in human KB/HeLa cells assessed as G2/M phase accumulation at 31.6 nM after 24 hrs by FACS analysis; format: functional, cell-based; method in brief: as §3
[20] = Cell cycle arrest in human KB/HeLa cells assessed as G1 phase accumulation at 31.6 nM after 24 hrs by FACS analysis; format: functional, cell-based; method in brief: as §3
[21] = Cell cycle arrest in human KB/HeLa cells assessed as S phase accumulation at 100 nM after 24 hrs by FACS analysis; format: functional, cell-based; method in brief: as §3
[22] = Cell cycle arrest in human KB/HeLa cells assessed as G2/M phase accumulation at 100 nM after 24 hrs by FACS analysis; format: functional, cell-based; method in brief: as §3
[23] = Cell cycle arrest in human KB/HeLa cells assessed as G1 phase accumulation at 100 nM after 24 hrs by FACS analysis; format: functional, cell-based; method in brief: as §3
[24] = Cell cycle arrest in human KB/HeLa cells assessed as S phase accumulation at 316 nM after 24 hrs by FACS analysis; format: functional, cell-based; method in brief: as §3
[25] = Cell cycle arrest in human KB/HeLa cells assessed as G2/M phase accumulation at 316 nM after 24 hrs by FACS analysis; format: functional, cell-based; method in brief: as §3
[26] = Cell cycle arrest in human KB/HeLa cells assessed as G1 phase accumulation at 316 nM after 24 hrs by FACS analysis; format: functional, cell-based; method in brief: as §3

O=C1c2ccccc2C(C(O)C(=O)c2ccccc2)c2ccccc21 (stereo not given)
IC50 (K562): 27000 nM | IC50 (Tubulin): > 10000 nM

COc1ccc(C(=O)C=C2c3ccccc3C(=O)c3ccccc32)c(OC)c1
IC50 (Tubulin): 900 nM

COc1ccc(C(=O)C=C2c3ccccc3C(=O)c3ccccc32)c(OC)c1OC
IC50 (K562): 11000 nM | IC50 (Tubulin): > 10000 nM

COc1cc(C(=O)C=C2c3ccccc3C(=O)c3ccccc32)cc(OC)c1OC
IC50 (K562): 700 nM | IC50 (Tubulin): 3700 nM

COc1ccc(C(=O)C=C2c3ccccc3C(=O)c3ccccc32)c(O)c1OC
IC50 (K562): > 30000 nM | IC50 (Tubulin): > 10000 nM

COc1ccccc1OC(=O)C=C1c2ccccc2C(=O)c2ccccc21
IC50 (K562): 1900 nM | IC50 (Tubulin): 10000 nM

O=C(C=C1c2ccccc2C(=O)c2ccccc21)c1cccs1
IC50 (K562): 5210 nM | IC50 (Tubulin): 10000 nM

O=C(C=C1c2ccccc2C(=O)c2ccccc21)c1ccc(O)cc1
IC50 (K562): 3430 nM | IC50 (Tubulin): 900 nM

COc1csc(C(=O)C=C2c3ccccc3C(=O)c3ccccc32)c1
IC50 (K562): 690 nM | IC50 (Tubulin): 2300 nM

COc1cccc(C(=O)C=C2c3ccccc3C(=O)c3ccccc32)c1
IC50 (K562): 2600 nM | IC50 (Tubulin): 3300 nM

COc1ccc(C(=O)COc2c3ccccc3cc3ccccc23)cc1
IC50 (K562): 10000 nM

COc1ccc(C(=O)C(O)C2c3ccccc3C(=O)c3ccccc32)cc1 (stereo not given)
IC50 (K562): 18000 nM | IC50 (Tubulin): > 10000 nM

COC(=O)C=C1c2ccccc2C(=O)c2ccccc21
IC50 (K562): 6000 nM

Cc1ccc(C(=O)C=C2c3ccccc3C(=O)c3ccccc32)cc1
IC50 (K562): 640 nM | IC50 (Tubulin): 1100 nM

COc1cccc(OC)c1OC(=O)C=C1c2ccccc2C(=O)c2ccccc21
IC50 (K562): 1640 nM | IC50 (Tubulin): 10000 nM

O=C(C=C1c2ccccc2C(=O)c2ccccc21)c1ccc(O)c(O)c1
IC50 [1]: 270 nM | IC50 (SK-OV-3): 160 nM | IC50 (SF-268): 220 nM | IC50 (NCI-H460): 430 nM | IC50 (RKO [2]): 240 nM | IC50 (RKO [3]): > 9000 nM | IC50 (K562): 160 nM | IC50 (Tubulin): 2600 nM

COc1ccc(C(=O)C=C2c3ccccc3C(O)c3ccccc32)cc1 (stereo not given)
IC50 (K562): 210 nM | IC50 (Tubulin): 1200 nM

COc1cc(C(=O)C(O)C2c3ccccc3C(=O)c3ccccc32)cc(OC)c1OC (stereo not given)
IC50 (K562): 21000 nM | IC50 (Tubulin): > 10000 nM

O=C(C=C1c2ccccc2C(=O)c2ccccc21)c1ccccc1
IC50 (K562): 3600 nM | IC50 (Tubulin): 5000 nM

COC(=O)Nc1nc2cc(C(=O)c3cccs3)ccc2[nH]1 [NOCODAZOLE]
IC50 [1]: 140 nM | IC50 (RKO [3]): > 10000 nM | IC50 [4]: 6 nM | IC50 [5]: 400 nM | IC50 (L1210): > 5000 nM | IC50 (P388 [6]): 40 nM | IC50 (P388 [7]): > 5000 nM | EC50 [8]: 91 nM | Activity [9]: 23.6% | Activity [10]: 11.1% | Activity [11]: 65.2% | Activity [12]: 24.8% | Activity [13]: 10.6% | Activity [14]: 64.6% | Activity [15]: 25.7% | Activity [16]: 10% | Activity [17]: 64.2% | Activity [18]: 25.7% | Activity [19]: 9.9% | Activity [20]: 64.4% | Activity [21]: 26.1% | Activity [22]: 51.4% | Activity [23]: 22.3% | Activity [24]: 6% | Activity [25]: 93.2% | Activity [26]: 0.9%

CC(=O)O[C@H]1C(=O)[C@@]2(C)[C@H]([C@H](OC(=O)c3ccccc3)[C@]3(O)C[C@H](OC(=O)[C@H](O)[C@@H](NC(=O)c4ccccc4)c4ccccc4)C(C)=C1C3(C)C)[C@]1(OC(C)=O)CO[C@@H]1C[C@@H]2O [PACLITAXEL]
IC50 [1]: 30 nM | IC50 (SK-OV-3): 50 nM | IC50 (SF-268): 50 nM | IC50 (NCI-H460): 70 nM | IC50 (RKO [2]): 20 nM | IC50 (RKO [3]): > 10000 nM | IC50 [4]: 300 nM | IC50 [5]: 50 nM | IC50 (L1210): 70 nM | IC50 (P388 [6]): 70 nM | IC50 (P388 [7]): 50 nM | EC50 [8]: 49 nM | Activity [9]: 26.7% | Activity [10]: 10.1% | Activity [11]: 63.2% | Activity [12]: 27% | Activity [13]: 9.4% | Activity [14]: 63.6% | Activity [15]: 26.6% | Activity [16]: 8.5% | Activity [17]: 64.8% | Activity [18]: 49.9% | Activity [19]: 19% | Activity [20]: 31.1% | Activity [21]: 11% | Activity [22]: 87.9% | Activity [23]: 1.2% | Activity [24]: 8.9% | Activity [25]: 90.8% | Activity [26]: 0.3%

CC[C@]1(O)C[C@@H]2CN(CCc3c([nH]c4ccccc34)[C@@](C(=O)OC)(c3cc4c(cc3OC)N(C)[C@H]3[C@@](O)(C(N)=O)[C@H](O)[C@]5(CC)C=CCN6CC[C@]43[C@@H]65)C2)C1 [VINDESINE]
IC50 [4]: 200 nM | IC50 [5]: 260 nM | IC50 (L1210): > 5000 nM
